Measurements reported in ChEMBL document CHEMBL2321727, “The impact of introducing a histidine into an apolar cavity site on docking and ligand recognition” (J Med Chem, 2013).
pKd: −log10 of the molar value.

Experiments:
[1] = test system: Endolysin (Enterobacteria phage T4), P00720 [L99A,M102H]; settings: Tequatrovirus T4
[2] = test system: Endolysin (Enterobacteria phage T4), P00720 [L99A,M102H]; settings: Tequatrovirus T4; remark: listed apart in the source
[3] = test system: Endolysin (Enterobacteria phage T4), P00720 [L99A,M102H]; settings: Tequatrovirus T4; remark: listed apart in the source
Endolysin = Endolysin (Enterobacteria phage T4, UniProt P00720, L99A/M102H); design: species or system Tequatrovirus T4
[4] = test system: Endolysin (Enterobacteria phage T4), P00720 [L99A,M102H]; test: Binding affinity to Enterobacteria phage T4 lysozyme harboring L99A/M102H double mutant expressed in Escherichia coli BL21(DE3) assessed as change in melting temperature at 1 mM at pH 6.8 by circular dichroism analysis; settings: Tequatrovirus T4
Outline: (§1)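 CD thermal unfolding at pH 6.8 of Ni-NTA-purified T4 lysozyme L99A/M102H expressed from pET-28 in E. coli BL21(DE3). Ligand added from DMSO to 0.5 or 1 mM final, 0.1% DMSO final in all samples and controls. ΔCp set to 8.1 kJ mol⁻¹ K⁻¹. ΔTm ≥0.4 °C scored as binding. ΔGmelt = ΔTm × ΔH/Tm.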

[5] = test system: Endolysin (Enterobacteria phage T4), P00720 [L99A,M102H]; test: Binding affinity to Enterobacteria phage T4 lysozyme L99A/M102H double mutant expressed in Escherichia coli BL21(DE3) assessed as change in melting temperature at 0.5 mM at pH 5.4 by circular dichroism analysis; settings: Tequatrovirus T4
Outline: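 T4 lysozyme L99A/M102H from pET-28 in E. coli BL21(DE3), purified on Ni-NTA, ≥95% pure. Thermal melts followed by CD at pH 5.4, at least in triplicate. Ligand added from DMSO to 0.5 mM final, 0.1% DMSO final, controls included. ΔCp set to 10.5 kJ mol⁻¹ K⁻¹. Binder cutoff is ΔTm ≥0.4 °C. ΔGmelt = ΔTm × ΔS, with ΔS = ΔH/Tm.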

[6] = test system: Endolysin (Enterobacteria phage T4), P00720 [L99A,M102H]; test: Binding affinity to Enterobacteria phage T4 lysozyme L99A/M102H double mutant expressed in Escherichia coli BL21(DE3) assessed as change in melting temperature at 0.5 mM at pH 6.8 by circular dichroism analysis; settings: Tequatrovirus T4
Outline: as §1

[7] = test system: Endolysin (Enterobacteria phage T4), P00720 [L99A,M102H]; settings: Tequatrovirus T4; remark: listed apart in the source

Structure (SMILES) | ΔTm [2] [°C] | also measured
C#CC(O)c1ccccc1 (configuration not stated) |  | ΔTm [1]: 2.2 °C
Nc1ncc(Cl)s1 | 1.1 | 
C=CCc1ccccc1O [2-ALLYLPHENOL] |  | ΔTm [3]: 2.9 °C
Cc1cc(C(F)(F)F)n[nH]1 | 1.9 | 
N#Cc1cc(Br)ccc1O | 2.2 | 
Brc1c[nH]cn1 | 0.4 | pKd (Endolysin): 3.50
Cc1cc(C)n(CO)n1 | -0.7 | ΔTm [4]: 0.3 °C
c1ccncc1 |  | ΔTm [4]: 0.1 °C
C=CSc1ccccc1 | 1 | 
Nc1ccc(F)cc1Cl | -0.3 | ΔTm [4]: 1.3 °C
CSc1ccc(F)cc1 | 0.4 | 
O=Cc1cc(O)ccc1Br |  | ΔTm [5]: 0.9 °C
FC(F)(F)c1c[nH]cn1 | 1 | 
Clc1n[nH]c2ncccc12 |  | ΔTm [6]: 1 °C; ΔTm [5]: 0.1 °C
Nc1cc(F)c(F)cc1Br | 0.2 | ΔTm [4]: 0.8 °C
C#Cc1ccccc1N |  | ΔTm [6]: 0.5 °C; ΔTm [5]: 0.5 °C
Cc1cc(C)[nH]n1 | -0.3 | ΔTm [4]: 1.4 °C

Structure (SMILES) | ΔTm [2] [°C] | also measured
Nc1ccccc1 |  | ΔTm [6]: 0.5 °C; ΔTm [5]: 0.2 °C
O=C(O)C(F)(F)F |  | ΔTm [1]: -0.8 °C
N#Cc1ccc([N+](=O)[O-])s1 | 0.2 | 
OCc1cccc(Br)c1 | -0.7 | 
CC(=O)c1ccc(O)cc1 | 0.5 | 
OCc1cc(Cl)ccc1Cl | -0.1 | 
CC(CO)c1ccccc1 (configuration not stated) | 0.1 | 
Oc1cc(C(F)(F)F)ccn1 | 0.1 | 
CCc1cc(O)ccc1Cl | -0.9 | 
c1ccc2oncc2c1 | 0.2 | 
N#Cc1ccccc1O |  | ΔTm [7]: 0.6 °C
OCCS |  | ΔTm [3]: 0 °C
O=[N+]([O-])c1ccc(O)cc1 | 5 | ΔTm [4]: 4.5 °C
OCCn1cccn1 | 0.3 | 
N#CNC#N | -0.6 | 
OCc1ccc(Cl)c(Cl)c1 | 0.2 | 
